High-throughput results deposited in PubChem BioAssay by Johns Hopkins Ion Channel Center.
MrgX1 antag: antagonists of human MrgX1 receptor, primary screen, HEK293 cells, Fluo-4 calcium flux. BAM8-22 antagonism; stronger effect = lower value. B-score at 10 µM. 1.3% of 310,000 active;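 active = calcium-response B-score plate-corrected more than 3 library SD below zero, starting fluorescence within 5 deviations, no agonist response on first addition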;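 also: peak minus trough fluorescence over baseline after final BAM8-22 challenge near maximal dose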
MrgX1 ag: agonists of human MrgX1 receptor, primary screen, HEK293 cells, Fluo-4 calcium flux; 0.44% of 310,000 active; B-score at 10 µM; Fluo-4 calcium fluorescence, agonist mode; stronger effect = higher value;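 active = calcium response B-score plate-corrected fluorescence ratio at least 3 library SD, with starting fluorescence B-score inside 5 SD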
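Assay system: stable human MrgX1 HEK293 cell line. Quantity: 15,000 cells per well. Schedule: cells plated overnight, dye loaded 0.5 h 37 °C, 0.5 h room temperature. Detection: Fluo-4 NW calcium-flux fluorescence, kinetic read. Read-out basis: peak-minus-minimum fluorescence over baseline, converted to B scores. Control set: positive and negative control wells on each plate.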
RGS4 inh: RGS4 inhibitors, primary screen, cell-based, HEK293 M3R inducible RGS4, calcium flux; AID 463165, 2010; Fluo-4 calcium flux; stronger effect = higher value; triggered by carbachol at its EC20; 0.45% of 310,000 active; B-score at 10 µM; Regulator of G-protein signaling 4 (Homo sapiens), P49798;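 active = B-score, a plate-corrected calcium signal, over three deviations above library mean, with baseline fluorescence within five deviations of library mean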;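 also: RGS4 expression induced by doxycycline in cells with stable M3 receptor; B-score is computed from the integrated fluorescence ratio over baseline after carbachol; higher B-score means a larger calcium signal and so more RGS4 inhibition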
Target sequence (P49798 whole entry, looked up): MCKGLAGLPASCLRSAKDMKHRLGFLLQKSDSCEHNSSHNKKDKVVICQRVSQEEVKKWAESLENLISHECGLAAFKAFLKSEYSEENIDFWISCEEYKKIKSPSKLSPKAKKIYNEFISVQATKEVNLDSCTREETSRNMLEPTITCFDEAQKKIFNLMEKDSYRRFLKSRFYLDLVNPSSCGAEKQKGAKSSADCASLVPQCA
RGS4 pot: RGS4 potentiators or activators, primary screen, cell-based, HEK293 M3R inducible RGS4, calcium flux | carbachol calcium flux Fluo4; stronger effect = lower value | B-score at 10 µM | AID 463111, 2010 | 0.92% of 310,000 active;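 active = B-score of the integrated calcium signal more than 4 SD below the library mean, with starting fluorescence not abnormally high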;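 also: negative B-score means reduced calcium response which marks RGS4 activation or potentiation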
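Assay system: HEK293 FlpIn-TREx cells, stable M3R, doxycycline-inducible RGS4 / Probe or stimulus: carbachol, ECmax concentration / Times: overnight RGS4 induction, 30 min dye load 37 °C, 20 min compound RT / Signal: kinetic calcium fluorescence imaging with Fluo4-AM dye, 2 µM / Measure: Agonist-evoked peak-minus-minimum fluorescence over baseline, integrated ratio, B score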
MrgX1 PAM: positive allosteric modulators of MrgX1, primary screen, HEK293 cells, Fluo-4 calcium flux | 0.63% of 310,000 active | Mas-related G-protein coupled receptor member X1 (Homo sapiens), Q96LB2 | AID 588675, 2011 | FDSS; stronger effect = higher value | B-score at 10 µM;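 active = plate-corrected calcium response at least 3 library SD above typical, normal starting fluorescence, not activating the receptor alone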;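 also: compound read alongside a low EC10 to EC30 dose of BAM8-22 agonist; peak minus trough fluorescence over baseline measured at the second addition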
Hits are given with their value; 0 = inactive; - = no result shown. The list is not random: actives were taken first. Their share in the collection is about 3.5%.

SMILES	MrgX1 antag	MrgX1 ag	RGS4 inh	RGS4 pot	MrgX1 PAM
Cc1ccc(C(=O)N2CC(C)OC(C)C2)cc1[N+](=O)[O-] (configuration not stated)	-4.96	0	0	0	0
Cc1nc2ccccn2c1/C(O)=C1\C(=O)C(=O)N(CCCN(C)C)C1c1ccc(F)cc1 (configuration not stated)	-4.8	0	-	-	0
CCOC1=C/C(=C/c2c(N)n3nc(CC(=O)N4CCCC4)sc3nc2=O)C=CC1=O	0	31	0	0	0
CC1(C)Cc2nc3[nH]c(=S)n(-c4ccccc4)c(=O)c3cc2CO1	0	0	0	0	0
CCSc1nc(O)cc(=O)n1CC	0	0	0	0	0
CC(Oc1ccccc1)C(=O)Nc1ccc(C(N)=O)cc1 (configuration not stated)	0	0	0	0	0
Cc1ccc(NC2=C(N3CCCCC3)C(=O)c3ccccc3C2=O)cc1	0	0	0	0	0
CCCN1CCN(CCCNC(=O)CN2C(=O)C(CC)Oc3ccccc32)CC1 (configuration not stated)	0	0	0	0	0
O=C(c1ccc(Br)o1)N1CCC(c2nc3ccccc3[nH]2)CC1	0	0	0	0	0
CN1CCN(C(=O)/C=C/c2ccc([N+](=O)[O-])o2)CC1	-	-	0	0	-
c1cc2c(cc1CN1CCN(C3CCCCCC3)CC1)OCO2	0	0	0	-7.6	0
COc1ccc(C2=CC(=O)CC(c3ccc(F)cc3)C2)cn1 (configuration not stated)	0	0	0	0	10
CC1CCN(CCCCOc2ccc(C(=O)c3ccccc3)cc2)CC1	0	0	0	-9.6	0
CC(=O)NC1C(=O)N(CCN2CCOCC2)c2ccc(C)cc21 (configuration not stated)	-6.1	0	0	0	0
COc1ccc2oc(=O)c(C(=O)NCc3ccc4c(c3)OCO4)cc2c1	-6.1	0	0	0	0
O=C(c1cccs1)N1CCN(C23CC4CC(CC(C4)C2)C3)CC1	0	0	0	-7.3	0
CCCCN1C(=O)C2(NNc3ccccc3O2)c2ccccc21 (configuration not stated)	-6.05	0	0	0	0
Cc1cc(NC(=O)Nc2cccc([N+](=O)[O-])c2)no1	0	0	0	0	0
CCCc1cc(-c2[nH]ncc2-c2ccc(C(=O)OCC)o2)c(O)cc1O	0	0	0	0	0
COc1ccc2oc(C(=O)N3CCN(S(=O)(=O)c4cccc([N+](=O)[O-])c4)CC3)c(C)c2c1	0	0	0	0	16
CCOC(=O)C1=NN(c2ccc(Cl)cc2)C(c2ccccc2)CC1=O (configuration not stated)	-7.8	0	0	0	0
COc1cc(C(=O)Nc2cnc(NC(=O)C(C)C)cc2C)cc(OC)c1OC	-5.68	0	0	0	0
CN(CCOc1ccccc1)CC(=O)Nc1ccc(Cl)cc1[N+](=O)[O-]	0	0	0	0	12.9
COC(=O)C(Cc1ccc(O)cc1)NC(=O)c1ccccc1 (configuration not stated)	0	0	0	0	0
Cc1ccc(NC2CCCN(C(=O)c3c(C)noc3C)C2)cc1C (configuration not stated)	0	0	0	0	0
O=C(Nc1ccc(CN2CCCCC2)cc1)c1c(F)c(F)c(F)c(F)c1F	0	0	0	-7.3	0
O=C(NCCN1CCOCC1)C(=O)NCC1OCCN1S(=O)(=O)c1ccc(Br)cc1 (configuration not stated)	0	0	0	0	0
CC(C)(C)N(Cc1ccccc1)C(=O)c1ccc(Cl)cc1[N+](=O)[O-]	0	0	0	-10	0
COc1ccc(OCC(=O)Nc2ccc(C(=O)Nc3ccccc3C(=O)O)cc2)cc1	0	0	0	0	0
